{"source": "ChEMBL document CHEMBL1255300", "about": "“Pharmacodynamics of the antibacterial effect and emergence of resistance to tomopenem, formerly RO4908463/CS-023, in an in vitro pharmacokinetic model of Staphylococcus aureus infection” (Antimicrob Agents Chemother, 2008)", "type_in_all_cases": "functional", "key": {"Staphylococcus aureus [1]": {"test_system": "Staphylococcus aureus", "assay": "Antibacterial activity against methicillin-resistant Staphylococcus aureus 33922 infected in in vitro pharmacokinetic model assessed as time required to 99% killing at 3 mg/ml using 10^6 CFU/ml inoculum"}, "Staphylococcus aureus [2]": {"test_system": "Staphylococcus aureus", "assay": "Antibacterial activity against methicillin-resistant Staphylococcus aureus 33827 infected in in vitro pharmacokinetic model assessed as time required to 99% killing at 3 mg/ml using 10^6 CFU/ml inoculum"}, "Staphylococcus aureus [3]": {"test_system": "Staphylococcus aureus", "assay": "Antibacterial activity against methicillin-resistant Staphylococcus aureus 33815 infected in in vitro pharmacokinetic model assessed as time required to 99% killing at 3 mg/ml using 10^6 CFU/ml inoculum", "method_in_brief": "(§1)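 Single-compartment model in 10% MHB at 37°C with 10^6 CFU/ml inoculum. Log change in count from time 0 and times to 99%/99.9% kill from serial spiral-plate counts; at least triplicate.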"}, "Staphylococcus aureus [4]": {"test_system": "Staphylococcus aureus", "assay": "Antibacterial activity against methicillin-resistant Staphylococcus aureus 33922 infected in in vitro pharmacokinetic model assessed as reduction in viable count at 3 mg/ml after 12 hrs using 10^6 CFU/ml inoculum"}, "Staphylococcus aureus [5]": {"test_system": "Staphylococcus aureus", "assay": "Antibacterial activity against methicillin-resistant Staphylococcus aureus 33827 infected in in vitro pharmacokinetic model assessed as reduction in viable count at 3 mg/ml after 12 hrs using 10^6 CFU/ml inoculum"}, "Staphylococcus aureus [6]": {"test_system": "Staphylococcus aureus", "assay": "Antibacterial activity against methicillin-resistant Staphylococcus aureus 33815 infected in in vitro pharmacokinetic model assessed as reduction in viable count at 3 mg/ml after 12 hrs using 10^6 CFU/ml inoculum", "method_in_brief": "as §1"}, "Staphylococcus aureus [7]": {"test_system": "Staphylococcus aureus", "assay": "Antibacterial activity against methicillin-resistant Staphylococcus aureus 33922 infected in in vitro pharmacokinetic model assessed as reduction in viable count at 3 mg/ml after 24 hrs using 10^6 CFU/ml inoculum"}, "Staphylococcus aureus [8]": {"test_system": "Staphylococcus aureus", "assay": "Antibacterial activity against methicillin-resistant Staphylococcus aureus 33827 infected in in vitro pharmacokinetic model assessed as reduction in viable count at 3 mg/ml after 24 hrs using 10^6 CFU/ml inoculum"}, "Staphylococcus aureus [9]": {"test_system": "Staphylococcus aureus", "assay": "Antibacterial activity against methicillin-resistant Staphylococcus aureus 33815 infected in in vitro pharmacokinetic model assessed as reduction in viable count at 3 mg/ml after 24 hrs using 10^6 CFU/ml inoculum", "method_in_brief": "as §1"}, "Staphylococcus aureus [10]": {"test_system": "Staphylococcus aureus", "assay": "Antibacterial activity against methicillin-resistant Staphylococcus aureus 33922 infected in in vitro pharmacokinetic model assessed as reduction in viable count at 3 mg/ml after 36 hrs using 10^6 CFU/ml inoculum"}, "Staphylococcus aureus [11]": {"test_system": "Staphylococcus aureus", "assay": "Antibacterial activity against methicillin-resistant Staphylococcus aureus 33827 infected in in vitro pharmacokinetic model assessed as reduction in viable count at 3 mg/ml after 36 hrs using 10^6 CFU/ml inoculum"}, "Staphylococcus aureus [12]": {"test_system": "Staphylococcus aureus", "assay": "Antibacterial activity against methicillin-resistant Staphylococcus aureus 33815 infected in in vitro pharmacokinetic model assessed as reduction in viable count at 3 mg/ml after 36 hrs using 10^6 CFU/ml inoculum", "method_in_brief": "as §1"}, "Staphylococcus aureus [13]": {"test_system": "Staphylococcus aureus", "assay": "Antibacterial activity against methicillin-resistant Staphylococcus aureus 33922 infected in in vitro pharmacokinetic model assessed as reduction in viable count at 3 mg/ml after 48 hrs using 10^6 CFU/ml inoculum"}, "Staphylococcus aureus [14]": {"test_system": "Staphylococcus aureus", "assay": "Antibacterial activity against methicillin-resistant Staphylococcus aureus 33827 infected in in vitro pharmacokinetic model assessed as reduction in viable count at 3 mg/ml after 48 hrs using 10^6 CFU/ml inoculum"}, "Staphylococcus aureus [15]": {"test_system": "Staphylococcus aureus", "assay": "Antibacterial activity against methicillin-resistant Staphylococcus aureus 33815 infected in in vitro pharmacokinetic model assessed as reduction in viable count at 3 mg/ml after 48 hrs using 10^6 CFU/ml inoculum", "method_in_brief": "as §1"}, "Staphylococcus aureus [16]": {"test_system": "Staphylococcus aureus", "assay": "Antibacterial activity against methicillin-resistant Staphylococcus aureus 33922 infected in in vitro pharmacokinetic model assessed as time required to 99.9% killing at 3 mg/ml using 10^6 CFU/ml inoculum"}, "Staphylococcus aureus [17]": {"test_system": "Staphylococcus aureus", "assay": "Antibacterial activity against methicillin-resistant Staphylococcus aureus 33827 infected in in vitro pharmacokinetic model assessed as time required to 99.9% killing at 3 mg/ml using 10^6 CFU/ml inoculum"}, "Staphylococcus aureus [18]": {"test_system": "Staphylococcus aureus", "assay": "Antibacterial activity against methicillin-resistant Staphylococcus aureus 33815 infected in in vitro pharmacokinetic model assessed as time required to 99.9% killing at 3 mg/ml using 10^6 CFU/ml inoculum", "method_in_brief": "as §1"}, "Staphylococcus aureus [19]": {"test_system": "Staphylococcus aureus", "assay": "AUBKC (0 to 24 hrs) in methicillin-resistant Staphylococcus aureus 33922 infected in in vitro pharmacokinetic model at 3 mg/ml using 10^6 CFU/ml inoculum", "method_in_brief": "(§2)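 Run in a single-compartment in vitro PK model at 37°C in 10% MHB, flow 47.9 ml/h, 10^6 CFU/ml inoculum. Viable counts over 48 h. AUBKC 0-24 and 0-48 h by log-linear trapezoidal rule, at least triplicate.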"}, "Staphylococcus aureus [20]": {"test_system": "Staphylococcus aureus", "assay": "AUBKC (0 to 24 hrs) in methicillin-resistant Staphylococcus aureus 33827 infected in in vitro pharmacokinetic model at 3 mg/ml using 10^6 CFU/ml inoculum", "method_in_brief": "as §2"}, "Staphylococcus aureus [21]": {"test_system": "Staphylococcus aureus", "assay": "AUBKC (0 to 24 hrs) in methicillin-resistant Staphylococcus aureus 33815 infected in in vitro pharmacokinetic model at 3 mg/ml using 10^6 CFU/ml inoculum", "method_in_brief": "as §2"}, "Staphylococcus aureus [22]": {"test_system": "Staphylococcus aureus", "assay": "AUBKC (0 to 48 hrs) in methicillin-resistant Staphylococcus aureus 33922 infected in in vitro pharmacokinetic model at 3 mg/ml using 10^6 CFU/ml inoculum", "method_in_brief": "as §2"}, "Staphylococcus aureus [23]": {"test_system": "Staphylococcus aureus", "assay": "AUBKC (0 to 48 hrs) in methicillin-resistant Staphylococcus aureus 33827 infected in in vitro pharmacokinetic model at 3 mg/ml using 10^6 CFU/ml inoculum", "method_in_brief": "as §2"}, "Staphylococcus aureus [24]": {"test_system": "Staphylococcus aureus", "assay": "AUBKC (0 to 48 hrs) in methicillin-resistant Staphylococcus aureus 33815 infected in in vitro pharmacokinetic model at 3 mg/ml using 10^6 CFU/ml inoculum", "method_in_brief": "as §2"}}, "data": [{"compound": "CN[C@H](CC(C)C)C(=O)N[C@H]1C(=O)N[C@@H](CC(N)=O)C(=O)N[C@H]2C(=O)N[C@H]3C(=O)N[C@H](C(=O)N[C@H](C(=O)O)c4cc(O)cc(O)c4-c4cc3ccc4O)[C@H](O)c3ccc(c(Cl)c3)Oc3cc2cc(c3O[C@@H]2O[C@H](CO)[C@@H](O)[C@H](O)[C@H]2O[C@H]2C[C@](C)(N)[C@H](O)[C@H](C)O2)Oc2ccc(cc2Cl)[C@H]1O", "note": "[VANCOMYCIN]", "values": [{"measurement": "Time", "setting": "Staphylococcus aureus [1]", "value": 12, "unit": "h"}, {"measurement": "Time", "setting": "Staphylococcus aureus [2]", "value": 24, "unit": "h"}, {"measurement": "Time", "setting": "Staphylococcus aureus [3]", "value": 12, "unit": "h"}, {"measurement": "log10CFU/ml", "setting": "Staphylococcus aureus [4]", "value": 2.2}, {"measurement": "log10CFU/ml", "setting": "Staphylococcus aureus [5]", "value": 1.8}, {"measurement": "log10CFU/ml", "setting": "Staphylococcus aureus [6]", "value": 3.3}, {"measurement": "log10CFU/ml", "setting": "Staphylococcus aureus [7]", "value": 2.6}, {"measurement": "log10CFU/ml", "setting": "Staphylococcus aureus [8]", "value": 3.2}, {"measurement": "log10CFU/ml", "setting": "Staphylococcus aureus [9]", "value": 2}, {"measurement": "log10CFU/ml", "setting": "Staphylococcus aureus [10]", "value": 3}, {"measurement": "log10CFU/ml", "setting": "Staphylococcus aureus [11]", "value": 4}, {"measurement": "log10CFU/ml", "setting": "Staphylococcus aureus [12]", "value": 1.7}, {"measurement": "log10CFU/ml", "setting": "Staphylococcus aureus [13]", "value": 2.9}, {"measurement": "log10CFU/ml", "setting": "Staphylococcus aureus [14]", "value": 4.2}, {"measurement": "log10CFU/ml", "setting": "Staphylococcus aureus [15]", "value": 1.6}, {"measurement": "Time", "setting": "Staphylococcus aureus [16]", "value": ">48", "unit": "h"}, {"measurement": "Time", "setting": "Staphylococcus aureus [17]", "value": 24, "unit": "h"}, {"measurement": "Time", "setting": "Staphylococcus aureus [18]", "value": 12, "unit": "h"}, {"measurement": "AUBC", "setting": "Staphylococcus aureus [19]", "value": 54.8, "unit": "log10CFU/ml.hr"}, {"measurement": "AUBC", "setting": "Staphylococcus aureus [20]", "value": 56.7, "unit": "log10CFU/ml.hr"}, {"measurement": "AUBC", "setting": "Staphylococcus aureus [21]", "value": 46.2, "unit": "log10CFU/ml.hr"}, {"measurement": "AUBC", "setting": "Staphylococcus aureus [22]", "value": 80.1, "unit": "log10CFU/ml.hr"}, {"measurement": "AUBC", "setting": "Staphylococcus aureus [23]", "value": 61.9, "unit": "log10CFU/ml.hr"}, {"measurement": "AUBC", "setting": "Staphylococcus aureus [24]", "value": 97.4, "unit": "log10CFU/ml.hr"}]}]}
